These results are taken from ChEMBL document CHEMBL1156756, “4-Oxo-beta-lactams (azetidine-2,4-diones) are potent and selective inhibitors of human leukocyte elastase” (J Med Chem, 2010).

The source made the active and inactive calls. The rule behind the calls is not given here.

The target of data set [1] is T1, Cathepsin G (Homo sapiens) (UniProt P08311).
T1 sequence (whole entry): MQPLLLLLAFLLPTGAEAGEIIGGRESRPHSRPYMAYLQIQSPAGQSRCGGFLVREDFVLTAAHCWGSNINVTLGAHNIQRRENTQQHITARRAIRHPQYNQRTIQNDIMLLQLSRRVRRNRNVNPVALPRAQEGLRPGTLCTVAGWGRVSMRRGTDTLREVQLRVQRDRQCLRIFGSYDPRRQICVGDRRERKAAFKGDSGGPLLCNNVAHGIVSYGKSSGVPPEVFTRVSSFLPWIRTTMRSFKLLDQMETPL
Put plainly: Inhibition of human cathepsin G. The procedure, abridged:
(§1)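 Cathepsin G stock (680 nM in 0.05 M acetate, pH 5.5) mixed at 25 °C with inhibitor in DMSO and Suc-Ala-Ala-Pro-Phe-p-nitroanilide (stock 42.5 mM in DMSO) in 0.1 M HEPES pH 7.5. A410 recorded continuously for 20 min. Progress curves fitted with slow-binding kinetics. Uninhibited controls ran linearly. Highest concentration tested 60 μM.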

The target in another data set is T2, Papain (Carica papaya) (UniProt P00784).
T2 sequence (whole entry): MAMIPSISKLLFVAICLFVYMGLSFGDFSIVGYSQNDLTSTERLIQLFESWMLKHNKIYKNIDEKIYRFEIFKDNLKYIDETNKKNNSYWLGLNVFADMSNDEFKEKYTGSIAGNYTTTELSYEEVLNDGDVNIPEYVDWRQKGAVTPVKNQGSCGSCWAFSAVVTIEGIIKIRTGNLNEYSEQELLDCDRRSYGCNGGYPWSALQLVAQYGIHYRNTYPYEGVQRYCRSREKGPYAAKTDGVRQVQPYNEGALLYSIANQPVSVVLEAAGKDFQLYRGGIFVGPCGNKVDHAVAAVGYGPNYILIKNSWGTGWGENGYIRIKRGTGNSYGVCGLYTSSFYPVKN
Put plainly: Inhibition of papaya papain at 60 uM. The procedure, abridged:
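Incubation method. Activated papain was held with inhibitor at 25 °C in 50 mM potassium phosphate pH 7.0 with 2.5 mM EDTA. At intervals, aliquots were assayed with BAPA substrate (stock 10 mM in DMSO) in the same buffer, reading A410 for 4 min. Inhibitor-free controls were run in parallel.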

Data set [2] concerns the target T3, Myeloblastin (Homo sapiens) (UniProt P24158).
T3 sequence (whole entry): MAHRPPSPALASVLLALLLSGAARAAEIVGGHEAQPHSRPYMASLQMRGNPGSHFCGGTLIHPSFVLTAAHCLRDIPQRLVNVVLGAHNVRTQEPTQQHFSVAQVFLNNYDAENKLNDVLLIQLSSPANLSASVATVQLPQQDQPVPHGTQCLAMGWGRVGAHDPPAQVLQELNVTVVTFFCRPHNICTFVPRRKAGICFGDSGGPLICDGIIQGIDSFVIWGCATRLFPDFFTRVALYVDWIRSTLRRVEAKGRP
Put plainly: Inhibition of human proteinase 3. The procedure, abridged: (§2)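 Proteinase 3 stock (325 nM in 0.05 M acetate pH 6, 150 mM NaCl) mixed at 25 °C with inhibitor in DMSO and MeOSuc-Ala-Ala-Pro-Val-p-nitroanilide (stock 50 mM in DMSO) in 0.1 M HEPES pH 7.2. A410 followed for 20 000 s. Progress curves fitted to slow-binding equations. Uninhibited controls ran linearly.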

Data set [3] addresses T3, Myeloblastin (Homo sapiens). Put plainly: Inhibition of human proteinase 3 at 60 uM. The procedure, abridged: as §2
Data set [4] addresses T1, Cathepsin G (Homo sapiens). Put plainly: Inhibition of human cathepsin G at 60 uM. The procedure, abridged: as §1
Data set [5] can be described thus: Chemical stability in phosphate buffer assessed as half life at pH 7.4. The class given is physicochemical.
Data set [6] is described as follows: Stability in human plasma assessed as half life at pH 7.4.
Data set [7] addresses T3, Myeloblastin (Homo sapiens). Put plainly: Inhibition of human proteinase 3 at 10 uM. The method in brief: as §2

Consider `CCCCC1(CC)C(=O)N(c2ccccc2)C1=O`, for which the Activity in data set [1] worked out at 47.3 M⁻¹ s⁻¹. Moreover, the result at Papain (Carica papaya) was inactive.
In the same order, the values of `CCC1(CC)C(=O)N(c2cccc3ccccc23)C1=O` are 35.6 M⁻¹ s⁻¹ and “inactive”.
With `CC1(C)C(=O)N(c2ccccc2)C1=O`, the Activity entry in data set [2] (TDE = time-dependent effect) is “tde”.
Regarding `CC1(C)C(=O)N(c2ccc(Cl)cc2)C1=O`, the Activity entry in data set [2] (TDE = time-dependent effect) was “tde”.
Turning to `CC1(Cc2ccccc2)C(=O)N(c2ccccc2)C1=O`, the result (on Papain (Carica papaya); in data set [4]) was inactive. Moreover, the inhibition in data set [3] worked out at 22%.
Regarding `CCC1(CC)C(=O)N(c2ccc(OC)cc2)C1=O`, the Activity entry in data set [2] (TDE = time-dependent effect) is “tde”.
In the case of `CCC1(CC)C(=O)N(c2ccccc2CSc2nc3ccccc3o2)C1=O`, the result (on Papain (Carica papaya); in data set [4]) was inactive. Besides, in data set [2], the Activity amounted to 361 M⁻¹ s⁻¹.
On to `CCC1(CC)C(=O)N(c2ccccc2C)C1=O`, for which, in data set [2] (TDE = time-dependent effect), the Activity result is “tde”.
As for `CCC1(CC)C(=O)N(c2ccc(CSc3nc4cc(C(=O)O)ccc4o3)cc2)C1=O`, the result (on Papain (Carica papaya); in data set [4]) was inactive. The Activity in data set [2] was 689 M⁻¹ s⁻¹.
On to `CCC1(CC)C(=O)N(c2ccc(C)nc2)C1=O`, for which the Activity result in data set [2] (TDE = time-dependent effect) is “tde”.
On the same count and under the same terms, for `CCC1(CC)C(=O)N(c2ccc(Cl)cc2)C1=O` the value was “tde”.
On the same count and under the same terms, for `CCC1(CC)C(=O)N(c2cccnc2)C1=O` the value was “tde”.
On to `CCC1(CC)C(=O)N(c2ccc(CSc3nc4ccccc4o3)cc2)C1=O`, for which the result (at Papain (Carica papaya); in data set [4]) was inactive. The compound also came in with an Activity in data set [2] of 29.6 M⁻¹ s⁻¹.
Take `CCC1(CC(C)C)C(=O)N(c2ccccc2)C1=O`: the Activity entry in data set [2] (TDE = time-dependent effect) is “tde”.
On the same count and under the same terms, with `CCC1(CC)C(=O)N(c2ccccc2)C1=O` the entry was “tde”; with `CCC1(CC)C(=O)N(c2ccccc2CSc2nccn2C)C1=O`, “tde”.
Take `CCC1(Cc2ccccc2)C(=O)N(c2ccccc2)C1=O`: the result (on Papain (Carica papaya); in data set [4]) was inactive. The compound also registered an Activity in data set [2] of 20.2 M⁻¹ s⁻¹.
As to `CCC1(CC)C(=O)N(c2ccc(CSc3nnc(-c4ccccc4)o3)cc2)C1=O`, the Activity entry in data set [2] (TDE = time-dependent effect) is “tde”.
For `CCC1(CC)C(=O)N(c2ccccc2CSc2nc3ccccc3s2)C1=O`, the half-life in data set [5] is 37 h; in data set [6], 1.6 h. Moreover, the Activity entry in data set [2] (TDE = time-dependent effect) is “tde”.
In the same order, the values of `CCC1(CC)C(=O)N(c2ccc(CSc3nc4ccccc4s3)cc2)C1=O` are 10 h, 0.4 h and “tde”.
Turning to `CCC1(CC)C(=O)N(c2ccccc2CSc2nnc(-c3ccccc3)o2)C1=O`, the Activity entry in data set [2] (TDE = time-dependent effect) is “tde”.
As for `CCC1(CC)C(=O)N(c2ccc(C)cc2)C1=O`, the Activity result in data set [2] (TDE = time-dependent effect) was “tde”.
For `CCC1(CC)C(=O)N(c2ccc(CSc3ccccc3)cc2)C1=O`, the result at Papain (Carica papaya) was inactive. This compound also came in with an Activity in data set [2] of 122 M⁻¹ s⁻¹.
`CC1(C)C(=O)N(Cc2ccccc2)C1=O`: the Activity entry in data set [2] (TDE = time-dependent effect) is “tde”.
Consider `CCC1(CC)C(=O)N(c2ccc(CSc3nc4ccccc4s3)nc2)C1=O`, for which the half-life was 13 h in data set [5] and 0.2 h in data set [6]. The result (at Papain (Carica papaya); in data set [4]) was inactive. This compound also displayed an Activity in data set [2] of 4080 M⁻¹ s⁻¹.
In the case of `CCC1(CC)C(=O)N(Cc2ccccc2)C1=O`, the Activity entry in data set [2] (TDE = time-dependent effect) is “tde”.
`CCC1(CC)C(=O)N(c2ccc(C#N)cc2)C1=O` had an inhibition in data set [7] of 16%. The Activity in data set [1] is 36.5 M⁻¹ s⁻¹. Also, the outcome on Papain (Carica papaya) was inactive.
Take `CCOC(=O)CN1C(=O)C(CC)(CC)C1=O`: the Activity entry in data set [2] (TDE = time-dependent effect) is “tde”.
